# Results gathered from unrelated publications.
# Compare with care: the assays were run in different laboratories.
# RET: Proto-oncogene tyrosine-protein kinase receptor Ret (RET, Homo sapiens, UniProt P07949)
# ASH1L: Histone-lysine N-methyltransferase ASH1L (ASH1L, Homo sapiens, UniProt Q9NR48)
# PIP4K2C: Phosphatidylinositol 5-phosphate 4-kinase type-2 gamma (PIP4K2C, Homo sapiens, UniProt Q8TBX8)
# LATS2: Serine/threonine-protein kinase LATS2 (LATS2, Homo sapiens, UniProt Q9NRM7)
# BAZ2A bromodomain: Bromodomain adjacent to zinc finger domain protein 2A, bromodomain (BAZ2A, Homo sapiens, UniProt Q9UIF9)
# Nos2: Nitric oxide synthase, inducible (Nos2, Mus musculus, UniProt P29477)
Compound,target,assay,setting,measurement,value
CCCOc1ccc(OC)c(F)c1C(=O)c1ccc(C(=O)N[C@@H]2CNC[C@H]2NC(=O)c2ccc3[nH]ncc3c2)cc1,RET,"enzyme activity, inhibitor",0.75 µM,remaining activity,41%
Oc1ccc(-c2nc(-c3ccncc3)c(-c3ccc(F)cc3)[nH]2)cc1,ASH1L,"thermal stability, DSF",10 µM,ΔTm,0.27 °C
CN1CCc2cc(Nc3ncc(C4CC4)c(NCCCNC(=O)C4CCC4)n3)ccc2C1,"MAP/microtubule affinity-regulating kinase 4 (MARK4, Homo sapiens, UniProt Q96L34)","enzyme activity, inhibitor, radiometric",1 µM,remaining activity,3%
CC(C)[C@@H]1NC(=O)[C@@H]2CCCN2C(=O)[C@H](Cc2ccccc2)NC(=O)CSC[C@@H](C(=O)N[C@@H](Cc2ccc(O)cc2)C(N)=O)NC(=O)[C@H](Cc2c[nH]c3ccccc23)NC(=O)[C@H](CCCCN)NC(=O)[C@H](Cc2ccccc2)N(C)C(=O)[C@H](Cc2ccccc2)NC1=O,"Stimulator of interferon genes protein (STING1, Homo sapiens, UniProt Q86WV6, H232R)","thermal stability, DSF",200 µM,ΔTm,5.83 °C
Nc1ncnc2occ(-c3ccc(NC(=O)Nc4cc(C(F)(F)F)ccc4F)cc3)c12,PIP4K2C,cell-free assay,20 µM,remaining signal,24%
Cn1cncc1C1=CN(c2ncnc3[nH]cnc23)CCS1,LATS2,"enzyme activity, inhibitor, radiometric",2 µM,inhibition,92.9%
NS(=O)(=O)c1ccc(Nc2nc(-c3ccc(F)cc3)c3ccccc3n2)cc1,BAZ2A bromodomain,"binding, competition with immobilised ligand",1 µM,remaining binding,71%
O=c1occcc1O,Nos2,"enzyme activity, inhibitor",1 mM,inhibition,> 40%
COc1cc2ncnc(Nc3ccc(Oc4ccccc4)cc3C)c2cc1OC,"Tyrosine-protein kinase JAK2, JH1 (JAK2, Homo sapiens, UniProt O60674)","enzyme activity, inhibitor",1 µM,inhibition,-6%
Cc1cnc(Nc2ccc(OCCN3CCCC3)cc2)nc1Nc1cccc(S(=O)(=O)NC(C)(C)C)c1,BAZ2A bromodomain,"thermal stability, DSF",10 µM,ΔTm,-0.11 °C
COc1ccccc1NC(=O)Nc1ccc2nc(NC(=O)c3ccccc3)sc2c1,RET,"enzyme activity, inhibitor, radiometric",0.1 µM,remaining activity,113%
CC(=O)C(Cl)C(C)=O,Nos2,"enzyme activity, inhibitor",1 mM,inhibition,> 40%
O=C(CCCCCCCCc1ccc(O)cc1)c1c(O)cccc1O,"Bifunctional epoxide hydrolase 2 (EPHX2, Homo sapiens, UniProt P34913)","enzyme activity, inhibitor, fluorescence",100 µM,inhibition,93.5%
CCOC(=O)N1CCN(c2nc(Nc3ccc(C)cc3)c3nn[nH]c3n2)CC1,RET,"enzyme activity, inhibitor, radiometric",10 µM,remaining activity,154%
Cc1ccc(C(=O)Nc2ccc(CN3CCN(C)CC3)c(C(F)(F)F)c2)cc1C#Cc1cnc2cccnn12,PIP4K2C,cell-free assay,23.5 nM,remaining signal,99%
CCN(c1cc(C#CCN2CCOCC2)cc(C(=O)NCc2c(C)cc(C)[nH]c2=O)c1C)[C@H]1CC[C@H](N(C)CCOC)CC1,"Histone-lysine N-methyltransferase EZH1 (EZH1, Homo sapiens, UniProt Q92800)","enzyme activity, inhibitor",1 µM,inhibition,98%
O=C(Nc1ccc(NC(=O)c2ccoc2)cc1C(F)(F)F)Nc1ccc(NC(=O)c2ccoc2)cc1C(F)(F)F,RET,"enzyme activity, inhibitor, radiometric",10 µM,remaining activity,101%
O=c1cc(CCl)occ1O,Nos2,"enzyme activity, inhibitor",1 mM,inhibition,> 40%
Cc1cc2c(cc1N1C(=O)c3cccc4c(Cl)ccc(c34)C1=O)n(C)c(=O)n2C,BAZ2A bromodomain,"thermal stability, DSF",10 µM,ΔTm,0 °C
COCC(=O)Nc1cc(C(=O)N(C)CCc2c(C)n[nH]c2C)c2c(c1)ncn2Cc1ccc(F)cc1,RET,"enzyme activity, inhibitor, radiometric",0.1 µM,remaining activity,118%
COc1cc(-c2cc(-c3ccc(N4CCNCC4)cc3)cnc2C)cc(OC)c1OC,LATS2,"enzyme activity, inhibitor",0.1 µM,inhibition,1%
CC(=O)c1cccc(NC(=O)Nc2cc3c(cc2Oc2ccccc2)n(C)c(=O)n3C)c1,RET,"enzyme activity, inhibitor, radiometric",0.1 µM,remaining activity,104%
C=C(F)[C@@](N)(CCCCN)C(=O)O,"Lysine decarboxylase (Hafnia alvei, UniProt P05033)","enzyme activity, inhibitor, absorbance",,KI (inactivation),470 µM
CC(=O)c1cccc(NC(=O)Cc2csc(NC(=O)Nc3cccc(Cl)c3)n2)c1,RET,"enzyme activity, inhibitor, radiometric",0.1 µM,remaining activity,116%
Cc1nn(C)c2ncc(C(=O)NC(=O)Nc3ccc(F)c(C(F)(F)F)c3)cc12,"C5a anaphylatoxin chemotactic receptor 1 (C5AR1, Homo sapiens, UniProt P21730)","ligand displacement, radioligand",10 µM,inhibition,< 10%
O=C(COc1ccc(Cl)cc1C(=O)Nc1ccccc1)Nc1cc(Cl)ccc1-n1cncn1,RET,"enzyme activity, inhibitor, radiometric",10 µM,remaining activity,111%
N#Cc1ccc(/C=C/CN(CC[C@H](N)C(=O)O)C[C@H]2O[C@@H](n3cnc4c(N)ncnc43)[C@H](O)[C@@H]2O)cc1,"Phenylethanolamine N-methyltransferase (PNMT, Homo sapiens, UniProt P11086)","enzyme activity, inhibitor",10 µM,activity vs control,67%
COc1ccc(OC)c(NC(=O)Nc2cc(OC)c3nc(NC(=O)c4ccccc4)sc3c2)c1,RET,"enzyme activity, inhibitor, radiometric",10 µM,remaining activity,94.4%
C[S+]([O-])c1ccc(-c2nc(-c3ccncc3)c(-c3ccc(F)cc3)[nH]2)cc1 (centres unmarked),ASH1L,"thermal stability, DSF",10 µM,ΔTm,0.31 °C
